Results reported in ChEMBL document CHEMBL1221379, “Identification and hit-to-lead optimization of a novel class of CB1 antagonists” (Bioorg Med Chem Lett, 2010).
In brackets after ≈: the same amount, converted by molar mass.

Tests used:
Cannabinoid receptor 1 = Cannabinoid receptor 1 (Homo sapiens, UniProt P21554); assay: Antagonist activity at human cannabinoid CB1 receptor expressed in CHO cells by luciferase reporter gene assay
[1] = Metabolic stability in mouse liver microsome assessed as compound remaining after 0.5 hrs; format: ADME; settings: liver microsomes, read-out: Stability
Outline: (§1)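 Human or mouse liver microsomes (300 nM cytochrome P450) in phosphate buffer pH 7.4 with 1 µM test compound and 1 mM NADPH. Incubated 30 min at 37 °C, stopped with acetonitrile, centrifuged, and analysed by LC/MS. Result given as % compound remaining at 0.5 h.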

[2] = Metabolic stability in human liver microsome assessed as compound remaining after 0.5 hrs; format: ADME; settings: liver microsomes, read-out: Stability
Outline: as §1

[3] = Aqueous solubility of the compound; format: physicochemical; settings: buffer
Outline: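 Shake-flask method. 10 mM DMSO stock added to 0.05 M phosphate buffered saline pH 7.4, 2% DMSO final. Vortexed at 1500 rpm for 24 h at 21 °C, then vacuum-filtered. Filtrate assayed by HPLC with UV at 230 nm against a calibration from a 50 µM DMSO solution. Duplicate determinations, averaged.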

[4] = Oral bioavailability in Wistar rat at 5 mg/kg; format: ADME, organism-based; settings: in vivo
Outline: (§2)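 Male Wistar rats dosed 5 mpk po in 0.5% gelatin in 5% mannitol (aq), or 1 mpk iv in 20% N,N-dimethylacetamide in saline. AUC po taken over 0–7.5 h; clearance and half-life from iv dosing; oral bioavailability and Vss from po/iv pharmacokinetic parameters.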

[5] = Half life in Wistar rat at 1 mg/kg, iv; format: ADME, organism-based; set-up: dose 1 mg/kg, route intravenous; settings: in vivo
Outline: as §2

[6] = Clearance in Wistar rat at 1 mg/kg, iv; format: ADME, organism-based; set-up: dose 1 mg/kg, route intravenous; settings: in vivo
Outline: as §2

[7] = Volume of distribution at steady state in Wistar rat at 5 mg/kg, po and 1 mg/kg, iv; format: ADME, organism-based; settings: in vivo, read-out: Vdss
Outline: as §2

Mus musculus [8] = assay: Inhibition of WIN-55212-2-induced hypothermia in mouse assessed as change in rectal temperature at 30 umol/kg sc administered 15 mins before WIN-55212-2 challenge measured after 60 mins; set-up: scale not given: the % may be the effect or the level left
[9] = AUC (0 to 7.5 hrs) in Wistar rat at 5 mg/kg, po; format: ADME, organism-based; set-up: time < 7.5 hr, dose 5 mg/kg, route oral; settings: plasma
Outline: as §2

Mus musculus [10] = assay: Inhibition of WIN-55212-2-induced hypothermia in mouse assessed as change in rectal temperature at 100 umol/kg sc administered 15 mins before WIN-55212-2 challenge measured after 60 mins; set-up: scale not given: the % may be the effect or the level left
Mus musculus [11] = assay: Inhibition of WIN-55212-2-induced hypothermia in sc dosed mouse assessed as change in rectal temperature administered 15 mins before WIN-55212-2 challenge measured after 60 mins; settings: 1 h
Mus musculus [12] = assay: Inhibition of WIN-55212-2-induced hypothermia in mouse assessed as change in rectal temperature at 1 umol/kg sc administered 15 mins before WIN-55212-2 challenge measured after 60 mins; set-up: scale not given: the % may be the effect or the level left
Mus musculus [13] = assay: Inhibition of WIN-55212-2-induced hypothermia in mouse assessed as change in rectal temperature at 10 umol/kg sc administered 15 mins before WIN-55212-2 challenge measured after 60 mins; set-up: scale not given: the % may be the effect or the level left
Mus musculus [14] = assay: Inhibition of WIN-55212-2-induced hypothermia in mouse assessed as change in rectal temperature at 0.1 umol/kg sc administered 15 mins before WIN-55212-2 challenge measured after 60 mins; set-up: scale not given: the % may be the effect or the level left
Mus musculus [15] = assay: Inhibition of WIN-55212-2-induced hypothermia in mouse assessed as change in rectal temperature at 0.01 umol/kg sc administered 15 mins before WIN-55212-2 challenge measured after 60 mins; set-up: scale not given: the % may be the effect or the level left
Mus musculus [16] = assay: Inhibition of WIN-55212-2-induced hypothermia in mouse assessed as change in rectal temperature at 3 umol/kg sc administered 15 mins before WIN-55212-2 challenge measured after 60 mins; set-up: scale not given: the % may be the effect or the level left
Mus musculus [17] = assay: Inhibition of WIN-55212-2-induced hypothermia in mouse assessed as change in rectal temperature at 0.3 umol/kg sc administered 15 mins before WIN-55212-2 challenge measured after 60 mins; set-up: scale not given: the % may be the effect or the level left

Cannabinoid receptor 1, sequence (P21554 whole entry): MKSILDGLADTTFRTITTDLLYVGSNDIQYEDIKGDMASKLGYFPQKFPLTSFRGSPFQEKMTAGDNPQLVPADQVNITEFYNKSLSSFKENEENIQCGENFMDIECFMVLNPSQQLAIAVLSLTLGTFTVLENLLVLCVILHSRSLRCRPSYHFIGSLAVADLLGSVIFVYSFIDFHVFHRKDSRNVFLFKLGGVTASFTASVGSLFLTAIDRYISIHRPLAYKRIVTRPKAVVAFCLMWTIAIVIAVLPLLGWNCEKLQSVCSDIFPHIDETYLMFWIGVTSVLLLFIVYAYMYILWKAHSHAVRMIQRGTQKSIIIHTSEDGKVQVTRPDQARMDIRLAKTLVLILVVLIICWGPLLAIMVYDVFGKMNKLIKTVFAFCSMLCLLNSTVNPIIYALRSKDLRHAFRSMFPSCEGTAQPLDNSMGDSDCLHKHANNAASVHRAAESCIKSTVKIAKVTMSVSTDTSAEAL

Structure (SMILES)	IC50 (Cannabinoid receptor 1)	remaining at 0.5 h [1]	remaining at 0.5 h [2]	solubility [3]	further results
COc1ccccc1-c1cccc(Cn2cnc3ccc(C(=O)NCc4cccc(F)c4)cc32)c1	0.104 µM	0%	2%		
CC(C)(C)C(=O)Nc1ccc2ncn(Cc3cccc(-c4cccc5c4OCO5)c3)c2c1	0.064 µM	2%	35%		
COc1cc(F)ccc1-c1cccc(Cn2cnc3ccc(NC(=O)C(C)(C)C)cc32)c1	0.269 µM				
COc1cc(F)ccc1-c1cccc(Cn2cnc3ccc(NC(=O)C(C)(C)C)cc32)n1	0.073 µM	1%	14%		
CC(C)(C)C(=O)Nc1ccc2ccn(Cc3cccc(-c4cccc5c4OCO5)c3)c2c1	0.051 µM	65%	72%	< 1 µg/mL	
COc1cc(F)ccc1-c1cccc(Cn2ccc3ccc(NC(=O)C(C)(C)C)cc32)c1	0.058 µM	58%	51%	< 1 µg/mL	
Cn1cc(Cc2cccc(-c3cccc4c3OCO4)c2)c2cc(NC(=O)C(C)(C)C)ccc21	0.037 µM	29%	52%	< 1 µg/mL	
Cc1c(C(=O)NN2CCCCC2)nn(-c2ccc(Cl)cc2Cl)c1-c1ccc(Cl)cc1 [RIMONABANT]					Activity (Mus musculus [12]): 60.2%; Activity (Mus musculus [13]): 113.4%; Activity (Mus musculus [14]): 13.8%; Activity (Mus musculus [15]): -0.2%; Activity (Mus musculus [8]): 100.4%; Activity (Mus musculus [16]): 116.7%; Activity (Mus musculus [17]): 14.7%; ED50 (Mus musculus [11]): 0.8 µmol/kg

Continued by falling IC50 (Cannabinoid receptor 1), values first:

IC50 (Cannabinoid receptor 1)	remaining at 0.5 h [1]	remaining at 0.5 h [2]	solubility [3]	Structure (SMILES)	further results
0.045 µM	72%	70%	< 1 µg/mL	COc1cc(F)ccc1-c1cccc(Cc2cn(C)c3ccc(NC(=O)C(C)(C)C)cc23)c1	
0.045 µM	54%	45%	11.7 µg/mL (≈ 26.1 µM)	COc1cc(F)ccc1-c1cccc(Cn2ccc3ccc(NC(=O)C(C)(C)CO)cc32)n1	
0.027 µM	5%	47%	2 µg/mL (≈ 4.33 µM)	COc1cc(F)ccc1-c1cccc(Cc2cn(C)c3ccc(NC(=O)C(C)(C)CO)cc23)n1	
0.023 µM	44%	35%	17.9 µg/mL (≈ 40 µM)	COc1cc(F)ccc1-c1cccc(Cn2ccc3ccc(NC(=O)CC(C)(C)O)cc32)n1	
0.021 µM	17%	28%		CC(C)(C)C(=O)Nc1ccc2ncn(Cc3cccc(-c4cccc5c4OCO5)n3)c2c1	
0.019 µM	14%	41%	10.6 µg/mL (≈ 23 µM)	COc1cc(F)ccc1-c1cccc(Cc2cn(C)c3ccc(NC(=O)CC(C)(C)O)cc23)n1	
0.007 µM	52%	62%	3.2 µg/mL (≈ 7.22 µM)	CC(C)(CO)C(=O)Nc1ccc2ccn(Cc3cccc(-c4cccc5c4OCO5)n3)c2c1	
0.007 µM	16%	56%	< 1 µg/mL	Cn1cc(Cc2cccc(-c3cccc4c3OCO4)n2)c2cc(NC(=O)C(C)(C)CO)ccc21	
0.005 µM	36%	56%	14.9 µg/mL (≈ 32.6 µM)	Cn1cc(Cc2cccc(-c3cccc4c3OCO4)n2)c2cc(NC(=O)CC(C)(C)O)ccc21	bioavailability [4]: 37%; half-life [5]: 1 h; clearance [6]: 1.14 L/h/kg; Vd [7]: 1.2 L/kg; Activity (Mus musculus [8]): 46.8%; AUC(0-t) at 7.5 h [9]: 1.29 µg·h/mL; Activity (Mus musculus [10]): 92.5%; ED50 (Mus musculus [11]): 30 µmol/kg
0.003 µM	53%	51%	< 1 µg/mL	CC(C)(O)CC(=O)Nc1ccc2ccn(Cc3cccc(-c4cccc5c4OCO5)n3)c2c1	
